Legend:
[1] = target: Serine-protein kinase ATM (Homo sapiens, UniProt Q13315); assay: Inhibition of ATM (unknown origin)
[2] = target: Dual specificity tyrosine-phosphorylation-regulated kinase 1A (Rattus norvegicus) (UniProt Q63470); assay: Inhibition of rat DYRK1A at 10 uM relative to control
Canis familiaris = assay: Antithrombotic activity in iv dosed Beagle dog assessed as restoration of blood flow administered via bolus infusion for 29 mins; format: functional, organism-based; settings: Canis lupus familiaris
Method in brief: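 Modified Folts' model of thrombosis in a damaged, stenosed femoral artery of anesthetized dogs. Animals first received saline vehicle. Consecutive i.v. doses then followed, each given over a 30-min period as a bolus (0.03–1.3 μg kg−1) plus an infusion (0.005–0.24 μg kg min−1). Read-outs were cyclic flow reductions, expressed as % restoration of blood flow, plus bleeding time, blood loss and plasma drug exposure. Mean ± SEM, n = 6.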

[3] = target: Ribosomal protein S6 kinase alpha-1 (Homo sapiens) (UniProt Q15418); assay: Inhibition of MAPK Activated Protein Kinase-1a (unknown origin) at 10 uM relative to control
[4] = target: Mitogen-activated protein kinase 15 (Homo sapiens) (UniProt Q8TD08); assay: Inhibition of human MAPK15 at 10 uM relative to control
[5] = target: Serine/threonine-protein kinase PLK1 (Homo sapiens, UniProt P53350); assay: Inhibition of human PLK
[6] = target: Fibroblast growth factor receptor 1 (Homo sapiens, UniProt P11362); assay: Inhibition of human FGFR1
[7] = Toxicity in Sprague-Dawley rat hyperinsulinemic-euglycemic glucose clamp model assessed as increase in blood pressure at 1000 ug/kg/min, iv for 2 mins followed by 50 ug/kg/min, iv for 28 mins; format: organism-based; settings: in vivo, 0.5 h, time 30 min
Method in brief: (§1)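 Anesthetized rats underwent two consecutive hyperinsulinemic–euglycemic clamps with human insulin infusion: a baseline Clamp1, then Clamp2 with vehicle or AZD6482 i.v. (n = 4–5/group). Blood pressure and heart rate were followed during control periods and after drug administration. Steady-state glucose infusion rate maintained euglycemia.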

[8] = target: Serine/threonine-protein kinase N2 (Homo sapiens) (UniProt Q16513); assay: Inhibition of human PRK2 at 10 uM relative to control
[9] = Plasma concentration in Sprague-Dawley rat hyperinsulinemic-euglycemic glucose clamp model at […], iv for 2 mins followed by 50 ug/kg/min, iv for 28 mins; format: ADME, organism-based; settings: time 30 min
Method in brief: (§2)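 Plasma drug levels were sampled during the drug-infusion clamp period (Clamp2) in anesthetized rats under a human-insulin hyperinsulinemic–euglycemic clamp. I.v. regimens were 1000 μg kg−1 + 50 μg kg min−1 or 6000 μg kg−1 + 300 μg kg min−1; mean ± SEM, n = 4–5/group.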

[10] = Protein binding in human plasma assessed as unbound fraction; format: ADME, cell-free
[11] = target: Tyrosine-protein kinase CSK (Homo sapiens, UniProt P41240); assay: Inhibition of human CSK
[12] = target: Eukaryotic elongation factor 2 kinase (Homo sapiens) (UniProt O00418); assay: Inhibition of human EF2K at 10 uM relative to control
Rattus norvegicus [13] = assay: Insulin sensitizing activity in Sprague-Dawley rat hyperinsulinemic-euglycemic glucose clamp model assessed as glucose infusion rate required to maintain euglycemia during infusion of human insulin at 1000 ug/kg/min, iv for 2 mins followed by 50 ug/kg/min, iv for 28 mins measured during clamp 1 (reference value: 124 +/- 4 umol/min/kg); format: functional; settings: time 30 min, 0.5 h
Method in brief: (§3)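 Anesthetized rats; hyperinsulinemic–euglycemic clamp with human insulin infused. A baseline clamp (Clamp1) was followed by a second clamp (Clamp2) with vehicle or drug i.v. The drug was given as a low dose (1000 μg kg−1 + 50 μg kg min−1) or a high dose (6000 μg kg−1 + 300 μg kg min−1). Steady-state glucose infusion rate for euglycemia was recorded, with plasma glucose, human insulin and total insulin; mean ± SEM, n = 4–5/group.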

[14] = target: Proto-oncogene tyrosine-protein kinase Src (Homo sapiens, UniProt P12931); assay: Inhibition of human src
Rattus norvegicus [15] = assay: Insulin sensitizing activity in Sprague-Dawley rat hyperinsulinemic-euglycemic glucose clamp model assessed as human insulin level during infusion of human insulin at 6000 ug/kg/min, iv for 2 mins followed by 300 ug/kg/min, iv for 28 mins measured during clamp 2 (reference value: 1.8 +/- 0.1 nM); format: functional; settings: time 30 min, 0.5 h; method in brief: as §3
[16] = target: Ribosomal protein S6 kinase alpha-3 (Homo sapiens) (UniProt P51812); assay: Inhibition of human MAPKAPK1B at 10 uM relative to control
[17] = Inhibition of PI3Kbeta in Beagle dog whole blood assessed as reduction in ADP-induced platelet aggregation at 1 uM preincubated for 5 mins followed by ADP addition and measured for 6 mins by impedance aggregometry relative to control; settings: Canis lupus familiaris, 11 min, condition thrombotic disease
[18] = Toxicity in Sprague-Dawley rat hyperinsulinemic-euglycemic glucose clamp model assessed as change in heart rate at 6000 ug/kg/min, iv for 2 mins followed by 300 ug/kg/min, iv for 28 mins; format: organism-based; settings: in vivo, 0.5 h, time 30 min; method in brief: as §1
[19] = target: Mitogen-activated protein kinase 10 (Homo sapiens) (UniProt P53779); assay: Inhibition of human JNK3 at 10 uM relative to control
[20] = Toxicity in Sprague-Dawley rat assessed as change in heart rate at 30000 ug/kg, iv for 2 mins followed by 1500 ug/kg/min, iv for 28 mins; format: organism-based; settings: in vivo, 30 mg/kg, 0.5 h, time 30 min
Method in brief: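 Overnight-fasted anesthetized rats got three consecutive escalating i.v. doses over 30 min each (n = 4/group). Heart rate and blood pressure were followed alongside end-of-interval blood samples for plasma drug exposure, glucose and insulin (relative HOMA index experiments).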

[21] = target: RAC-beta serine/threonine-protein kinase (Homo sapiens) (UniProt P31751); assay: Inhibition of human AKT2 at 10 uM relative to control
[22] = target: Tyrosine-protein kinase ZAP-70 (Homo sapiens, UniProt P43403); assay: Inhibition of human ZAP70
Rattus norvegicus [23] = assay: Insulin sensitizing activity in Sprague-Dawley rat hyperinsulinemic-euglycemic glucose clamp model assessed as human insulin level during infusion of human insulin at 1000 ug/kg/min, iv for 2 mins followed by 50 ug/kg/min, iv for 28 mins measured during clamp 2 (reference value: 1.8 +/- 0.1 nM); format: functional; settings: time 30 min, 0.5 h; method in brief: as §3
[24] = target: Serine/threonine-protein kinase Nek6 (Homo sapiens) (UniProt Q9HC98); assay: Inhibition of human NEK6 at 10 uM relative to control
[25] = target: Maternal embryonic leucine zipper kinase (Homo sapiens) (UniProt Q14680); assay: Inhibition of human MELK at 10 uM relative to control
[26] = target: Mitogen-activated protein kinase 1 (Mus musculus) (UniProt P63085); assay: Inhibition of mouse MAPK1 at 10 uM relative to control
[27] = Plasma concentration in Sprague-Dawley rat hyperinsulinemic-euglycemic glucose clamp model at […], iv for 2 mins followed by 300 ug/kg/min, iv for 28 mins; format: ADME, organism-based; settings: time 30 min; method in brief: as §2
Rattus norvegicus [28] = assay: Insulin sensitizing activity in Sprague-Dawley rat hyperinsulinemic-euglycemic glucose clamp model assessed as basal total insulin level during infusion of human insulin at 1000 ug/kg/min, iv for 2 mins followed by 50 ug/kg/min, iv for 28 mins (reference value: 0.3 +/- 0.1 nM); format: functional; settings: time 30 min, 0.5 h; method in brief: as §3

Chain of Fibroblast growth factor receptor 1 (P11362 whole entry): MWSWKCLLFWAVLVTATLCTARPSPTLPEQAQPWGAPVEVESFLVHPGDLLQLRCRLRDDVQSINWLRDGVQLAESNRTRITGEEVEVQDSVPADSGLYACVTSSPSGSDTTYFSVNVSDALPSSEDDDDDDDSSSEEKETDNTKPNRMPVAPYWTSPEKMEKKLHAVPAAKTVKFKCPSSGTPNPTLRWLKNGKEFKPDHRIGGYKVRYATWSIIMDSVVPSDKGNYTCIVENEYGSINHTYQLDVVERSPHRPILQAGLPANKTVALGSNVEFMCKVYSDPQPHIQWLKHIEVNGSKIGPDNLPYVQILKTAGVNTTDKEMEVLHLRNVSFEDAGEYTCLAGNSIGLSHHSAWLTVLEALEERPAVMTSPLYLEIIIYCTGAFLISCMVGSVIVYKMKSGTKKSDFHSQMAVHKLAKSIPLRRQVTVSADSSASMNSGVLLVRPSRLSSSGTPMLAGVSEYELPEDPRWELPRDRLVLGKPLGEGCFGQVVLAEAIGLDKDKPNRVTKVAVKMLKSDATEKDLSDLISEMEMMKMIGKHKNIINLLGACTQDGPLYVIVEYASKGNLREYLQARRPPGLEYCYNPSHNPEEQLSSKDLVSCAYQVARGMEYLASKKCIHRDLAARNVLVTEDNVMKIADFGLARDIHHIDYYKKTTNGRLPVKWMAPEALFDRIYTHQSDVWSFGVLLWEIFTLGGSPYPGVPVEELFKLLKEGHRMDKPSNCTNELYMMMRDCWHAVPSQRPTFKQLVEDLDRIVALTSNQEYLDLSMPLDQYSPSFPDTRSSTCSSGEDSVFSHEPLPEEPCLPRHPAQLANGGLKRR
Chain of Tyrosine-protein kinase CSK (P41240 whole entry): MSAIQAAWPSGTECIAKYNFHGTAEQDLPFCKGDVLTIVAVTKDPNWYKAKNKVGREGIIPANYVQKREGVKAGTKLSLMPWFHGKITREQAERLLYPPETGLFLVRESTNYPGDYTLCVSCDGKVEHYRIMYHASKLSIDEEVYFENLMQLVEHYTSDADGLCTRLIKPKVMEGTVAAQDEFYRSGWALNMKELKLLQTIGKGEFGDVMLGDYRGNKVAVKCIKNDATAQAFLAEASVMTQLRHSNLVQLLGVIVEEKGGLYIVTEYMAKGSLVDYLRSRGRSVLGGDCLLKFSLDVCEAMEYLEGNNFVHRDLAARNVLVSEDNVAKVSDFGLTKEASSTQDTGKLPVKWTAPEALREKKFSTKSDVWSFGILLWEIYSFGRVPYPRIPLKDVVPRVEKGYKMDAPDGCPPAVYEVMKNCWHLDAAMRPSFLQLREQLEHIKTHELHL
Chain of Proto-oncogene tyrosine-protein kinase Src (P12931 2-536 limits assumed): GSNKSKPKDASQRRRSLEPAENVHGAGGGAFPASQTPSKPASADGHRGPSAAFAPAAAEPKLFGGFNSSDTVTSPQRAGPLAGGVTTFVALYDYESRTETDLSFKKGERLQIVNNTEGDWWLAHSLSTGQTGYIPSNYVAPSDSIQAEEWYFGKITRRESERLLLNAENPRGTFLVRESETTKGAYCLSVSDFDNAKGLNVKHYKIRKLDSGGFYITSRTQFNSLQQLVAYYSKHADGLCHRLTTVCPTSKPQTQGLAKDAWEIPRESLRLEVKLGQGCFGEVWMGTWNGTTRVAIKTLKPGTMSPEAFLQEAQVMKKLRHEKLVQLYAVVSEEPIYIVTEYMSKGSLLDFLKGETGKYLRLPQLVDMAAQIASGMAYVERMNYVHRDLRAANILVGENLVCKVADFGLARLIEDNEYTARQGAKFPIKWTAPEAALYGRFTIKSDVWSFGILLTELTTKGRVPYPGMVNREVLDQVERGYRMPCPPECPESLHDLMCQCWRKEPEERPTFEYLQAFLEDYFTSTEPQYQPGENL
Chain of Mitogen-activated protein kinase 15 (Homo sapiens) (Q8TD08 whole entry): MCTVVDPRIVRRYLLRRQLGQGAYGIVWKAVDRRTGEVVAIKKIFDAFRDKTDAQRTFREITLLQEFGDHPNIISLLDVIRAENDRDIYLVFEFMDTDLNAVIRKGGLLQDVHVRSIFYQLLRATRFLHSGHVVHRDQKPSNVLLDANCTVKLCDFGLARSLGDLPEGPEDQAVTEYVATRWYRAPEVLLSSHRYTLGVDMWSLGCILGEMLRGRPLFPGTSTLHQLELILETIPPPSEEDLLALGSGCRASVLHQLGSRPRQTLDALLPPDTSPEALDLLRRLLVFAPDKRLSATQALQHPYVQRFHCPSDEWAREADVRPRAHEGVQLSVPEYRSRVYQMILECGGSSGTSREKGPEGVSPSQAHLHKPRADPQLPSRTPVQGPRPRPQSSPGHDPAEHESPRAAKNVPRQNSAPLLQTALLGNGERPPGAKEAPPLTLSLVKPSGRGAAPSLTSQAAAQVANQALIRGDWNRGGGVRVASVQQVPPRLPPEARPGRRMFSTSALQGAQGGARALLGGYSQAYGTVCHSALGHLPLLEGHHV
Chain of Serine/threonine-protein kinase Nek6 (Homo sapiens) (Q9HC98 whole entry): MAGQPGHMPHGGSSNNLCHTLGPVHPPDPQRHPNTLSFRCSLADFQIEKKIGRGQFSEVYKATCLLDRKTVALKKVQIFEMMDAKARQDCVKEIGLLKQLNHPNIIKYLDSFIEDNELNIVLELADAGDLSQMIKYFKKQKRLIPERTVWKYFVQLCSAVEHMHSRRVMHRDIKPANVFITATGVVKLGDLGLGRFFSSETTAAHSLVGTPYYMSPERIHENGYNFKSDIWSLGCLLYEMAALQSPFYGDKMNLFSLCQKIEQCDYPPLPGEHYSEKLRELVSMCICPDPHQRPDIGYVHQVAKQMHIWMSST
Chain of Serine/threonine-protein kinase PLK1 (P53350 whole entry): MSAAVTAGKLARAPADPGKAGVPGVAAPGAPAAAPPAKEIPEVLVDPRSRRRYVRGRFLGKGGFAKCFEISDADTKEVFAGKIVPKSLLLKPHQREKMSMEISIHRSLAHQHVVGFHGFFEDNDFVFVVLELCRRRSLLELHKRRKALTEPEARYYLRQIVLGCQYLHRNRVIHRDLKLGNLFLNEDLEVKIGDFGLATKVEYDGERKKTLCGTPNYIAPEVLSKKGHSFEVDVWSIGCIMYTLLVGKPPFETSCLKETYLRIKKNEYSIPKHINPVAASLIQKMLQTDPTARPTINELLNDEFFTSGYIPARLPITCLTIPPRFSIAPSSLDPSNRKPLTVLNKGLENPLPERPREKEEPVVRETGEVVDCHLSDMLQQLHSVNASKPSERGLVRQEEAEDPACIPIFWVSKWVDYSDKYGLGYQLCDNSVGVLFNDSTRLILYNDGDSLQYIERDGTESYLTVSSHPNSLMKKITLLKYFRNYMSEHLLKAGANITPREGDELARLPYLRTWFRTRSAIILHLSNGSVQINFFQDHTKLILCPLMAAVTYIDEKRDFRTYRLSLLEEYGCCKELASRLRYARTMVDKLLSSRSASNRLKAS
Chain of Ribosomal protein S6 kinase alpha-1 (Homo sapiens) (Q15418 whole entry): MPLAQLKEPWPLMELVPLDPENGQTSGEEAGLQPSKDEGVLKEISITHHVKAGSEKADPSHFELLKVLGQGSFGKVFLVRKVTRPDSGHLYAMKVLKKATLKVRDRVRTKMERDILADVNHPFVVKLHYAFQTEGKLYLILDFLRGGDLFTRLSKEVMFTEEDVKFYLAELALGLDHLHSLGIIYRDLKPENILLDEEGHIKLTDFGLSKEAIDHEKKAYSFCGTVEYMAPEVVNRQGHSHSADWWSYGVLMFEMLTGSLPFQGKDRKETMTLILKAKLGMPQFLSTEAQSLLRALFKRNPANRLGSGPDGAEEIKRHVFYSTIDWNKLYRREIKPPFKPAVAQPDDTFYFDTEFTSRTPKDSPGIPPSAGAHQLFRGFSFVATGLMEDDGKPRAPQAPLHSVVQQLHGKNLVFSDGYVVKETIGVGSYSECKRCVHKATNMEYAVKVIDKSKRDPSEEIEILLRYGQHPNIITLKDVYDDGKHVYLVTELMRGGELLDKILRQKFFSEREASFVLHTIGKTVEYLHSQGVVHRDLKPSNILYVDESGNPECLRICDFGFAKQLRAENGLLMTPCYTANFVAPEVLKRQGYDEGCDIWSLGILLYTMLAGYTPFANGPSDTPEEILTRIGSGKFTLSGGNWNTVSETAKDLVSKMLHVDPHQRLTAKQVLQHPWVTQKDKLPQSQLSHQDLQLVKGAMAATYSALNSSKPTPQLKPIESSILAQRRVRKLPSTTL
Chain of Mitogen-activated protein kinase 1 (Mus musculus) (P63085 whole entry): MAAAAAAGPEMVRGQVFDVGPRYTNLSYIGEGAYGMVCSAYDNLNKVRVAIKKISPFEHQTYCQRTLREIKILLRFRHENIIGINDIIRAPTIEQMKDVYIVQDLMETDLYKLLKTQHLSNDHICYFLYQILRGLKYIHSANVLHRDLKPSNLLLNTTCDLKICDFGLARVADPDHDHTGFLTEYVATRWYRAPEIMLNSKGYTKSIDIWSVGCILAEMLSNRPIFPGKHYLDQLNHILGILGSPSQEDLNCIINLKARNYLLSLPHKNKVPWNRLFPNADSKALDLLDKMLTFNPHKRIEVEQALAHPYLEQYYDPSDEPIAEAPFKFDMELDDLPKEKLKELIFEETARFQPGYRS
Chain of Tyrosine-protein kinase ZAP-70 (P43403 whole entry, the tested form may be a part): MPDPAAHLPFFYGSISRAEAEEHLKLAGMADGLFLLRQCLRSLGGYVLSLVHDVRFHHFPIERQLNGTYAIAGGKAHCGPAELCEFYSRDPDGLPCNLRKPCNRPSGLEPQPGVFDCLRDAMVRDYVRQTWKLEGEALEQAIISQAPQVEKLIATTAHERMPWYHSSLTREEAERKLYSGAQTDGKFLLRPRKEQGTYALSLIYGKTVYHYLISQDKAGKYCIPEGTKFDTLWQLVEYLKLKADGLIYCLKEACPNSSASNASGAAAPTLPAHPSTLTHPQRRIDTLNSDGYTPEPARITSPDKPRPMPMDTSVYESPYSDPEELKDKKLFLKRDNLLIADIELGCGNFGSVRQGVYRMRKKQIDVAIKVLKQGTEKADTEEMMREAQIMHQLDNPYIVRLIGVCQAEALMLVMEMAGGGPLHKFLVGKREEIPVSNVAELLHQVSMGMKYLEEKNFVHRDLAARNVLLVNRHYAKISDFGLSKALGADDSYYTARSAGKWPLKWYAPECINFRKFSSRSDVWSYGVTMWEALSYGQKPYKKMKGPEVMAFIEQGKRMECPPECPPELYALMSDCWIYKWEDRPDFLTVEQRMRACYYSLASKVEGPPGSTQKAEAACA

## Cc1cc([C@@H](C)Nc2ccccc2C(=O)O)c2nc(N3CCOCC3)cc(=O)n2c1 [AZD-6482]
[1]
  IC50: > 30 µM
[2]
  inhibition: 9%
Canis familiaris
  EC50: 0.35 µM
[3]
  inhibition: 1.6%
[4]
  inhibition: 14%
[5]
  IC50: 84 µM
[6]
  IC50: > 699 µM
[7]
  Activity: 6 mmHg
[8]
  inhibition: -2.9%
[9]
  concentration at 0.5 h: 2.3 µM
[10]
  fraction unbound: 0.08
[11]
  IC50: 90 µM
[12]
  inhibition: 7.6%
Rattus norvegicus [13]
  Activity: 105 µmol/min/kg
[14]
  IC50: 37 µM
Rattus norvegicus [15]
  Activity: 2.3 nM
[16]
  inhibition: 15%
[17]
  inhibition at 1 µM: > 80%
[18]
  Activity: Non-Toxic
[19]
  inhibition: 4.4%
[20]
  Activity: Non-Toxic
[21]
  inhibition: 16%
[22]
  IC50: > 999 µM
Rattus norvegicus [23]
  Activity: 1.8 nM
[24]
  inhibition: 2.5%
[25]
  inhibition: 17%
[26]
  inhibition: 3.6%
[27]
  concentration at 0.5 h: 26.8 µM
Rattus norvegicus [28]
  Activity: 0.3 nM

— ChEMBL document CHEMBL5678808, “Human target validation of phosphoinositide 3-kinase (PI3K)β: effects on platelets and insulin sensitivity, using AZD6482 a novel PI3Kβ inhibitor” (J Thromb Haemost, 2012)
